Measured values of several laboratories.
Target: Serine/threonine-protein kinase PLK4 (PLK4, Homo sapiens, UniProt O00444)
One construct used (O00444 1-970): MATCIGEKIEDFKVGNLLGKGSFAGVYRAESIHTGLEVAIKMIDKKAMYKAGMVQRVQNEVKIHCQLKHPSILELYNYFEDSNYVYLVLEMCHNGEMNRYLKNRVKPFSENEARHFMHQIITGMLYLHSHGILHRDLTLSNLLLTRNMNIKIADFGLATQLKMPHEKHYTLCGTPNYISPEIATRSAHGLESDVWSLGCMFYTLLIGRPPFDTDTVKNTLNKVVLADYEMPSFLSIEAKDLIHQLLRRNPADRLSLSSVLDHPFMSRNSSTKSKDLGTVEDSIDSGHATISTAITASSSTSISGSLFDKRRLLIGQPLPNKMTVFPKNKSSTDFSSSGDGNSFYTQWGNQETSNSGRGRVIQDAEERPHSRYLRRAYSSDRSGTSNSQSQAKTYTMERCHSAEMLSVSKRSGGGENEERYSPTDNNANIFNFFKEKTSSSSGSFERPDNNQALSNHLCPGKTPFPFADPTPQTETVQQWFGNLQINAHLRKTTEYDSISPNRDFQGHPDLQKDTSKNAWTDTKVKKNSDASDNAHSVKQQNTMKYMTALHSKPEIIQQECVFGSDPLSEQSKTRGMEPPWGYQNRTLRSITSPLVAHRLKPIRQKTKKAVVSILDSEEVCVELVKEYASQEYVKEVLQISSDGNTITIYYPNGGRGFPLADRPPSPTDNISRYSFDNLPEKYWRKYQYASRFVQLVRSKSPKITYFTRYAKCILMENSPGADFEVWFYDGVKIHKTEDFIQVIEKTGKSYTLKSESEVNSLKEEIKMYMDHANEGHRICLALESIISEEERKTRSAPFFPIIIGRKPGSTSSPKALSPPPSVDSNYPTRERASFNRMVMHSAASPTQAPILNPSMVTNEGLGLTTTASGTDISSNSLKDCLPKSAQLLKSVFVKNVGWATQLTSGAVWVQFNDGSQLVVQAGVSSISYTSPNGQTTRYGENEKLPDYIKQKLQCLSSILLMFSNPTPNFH

Compound | observed | technique | concentration | remaining binding [%]
CCCCN(CCCC)C(=O)CN1C[C@H](c2cc(OC)c3c(c2)OCO3)[C@@H](C(=O)O)[C@@H]1CC(C)(C)CCC | cell-free assay | competition with immobilised ligand | 1 µM | 100
Cc1cnn2ncc(-c3ccnc(N(C)C)n3)c2c1 | binding |  | 1 µM | 74
CC(C)(O)c1cncc(-c2nc3ccc(F)cc3n2C2CC2)c1 | cell-free assay | competition with immobilised ligand | 1 µM | 79
O=C(NCC1CCOCC1)c1n[nH]cc1NC(=O)c1c(F)cccc1F | binding | competition with immobilised ligand | 1 µM | 75
COc1cnc(Nc2cccc(S(N)(=O)=O)c2)nc1N1CCN(c2ccccc2)CC1 | binding | competition with immobilised ligand | 1 µM | 99
N#CC1(c2ccccn2)CCN(Cc2cc(C(=O)N3CCCC3)c(=O)n3ccccc23)CC1 | cell-free assay | competition with immobilised ligand | 1 µM | 87
CCN1CCN(Cc2ccc(C(=O)Nc3ccc(C)c(Oc4ccc5c(c4)CC(=O)N5)c3)cc2C(F)(F)F)CC1 | binding | competition with immobilised ligand | 1 µM | 100
C[C@@H]1CN(c2ccc3ncc(-c4ccc5[nH]nc(C6CC6)c5c4)n3n2)C[C@H](C)O1 | binding | competition with immobilised ligand | 50 nM | 88
COc1cc(C(=O)N2CCC(N3CCN(C)CC3)CC2)ccc1Nc1ncc2c(n1)N(C)c1ccccc1C(=O)N2C | binding | competition with immobilised ligand | 10 µM | 0
C[C@H]1CCN(c2nccc(-c3cnn4ncccc34)n2)C1 | binding |  | 1 µM | 99
O=C(NCCCN1CCOCC1)c1ccc(Nc2nccc(-c3cc4ccccc4s3)n2)cc1 | binding | competition with immobilised ligand | 1 µM | 58
CN(CCCC(F)(F)F)c1nccc(-c2cnn3ncccc23)n1 | binding |  | 1 µM | 100
c1cncc(-c2cccc(Nc3nccc(NC4CCCCC4)n3)c2)c1 | binding | competition with immobilised ligand | 10 µM | 34
CNC(=O)c1ccc(Nc2ncc(C(F)(F)F)c(NCc3nccnc3N(C)S(C)(=O)=O)n2)cc1 | cell-free assay | competition with immobilised ligand | 0.1 µM | 79
N[C@@H]1CCN(c2nccc(-c3cnn4ncccc34)n2)C1 | binding |  | 1 µM | 100
CCC(=O)N[C@H]1CC[C@@H](C(=O)N(C)c2ccc(-c3nc4ccccc4o3)cc2)C1 | cell-free assay | competition with immobilised ligand | 1 µM | 78
O=C(c1ccc(Nc2ncc(Cl)c(-c3ccc(Cl)s3)n2)cc1)N1CCC(N2CCCC2)CC1 | binding | competition with immobilised ligand | 1 µM | 9.2
